Results as given in ChEMBL document CHEMBL4007404, “Identification of High-Potency Human TLR8 and Dual TLR7/TLR8 Agonists in Pyrimidine-2,4-diamines” (J Med Chem, 2017).
Active and inactive are the calls of the source. The rule behind the calls is not given here.

Legend:
[1] = molecular target: T1, Toll-like receptor 7 (Homo sapiens) (UniProt Q9NYK1); test: Agonist activity at TLR7 in human PBMC assessed as induction of IFN-alpha production after 16 hrs by multiplexed immunoassay
T1 sequence (whole entry): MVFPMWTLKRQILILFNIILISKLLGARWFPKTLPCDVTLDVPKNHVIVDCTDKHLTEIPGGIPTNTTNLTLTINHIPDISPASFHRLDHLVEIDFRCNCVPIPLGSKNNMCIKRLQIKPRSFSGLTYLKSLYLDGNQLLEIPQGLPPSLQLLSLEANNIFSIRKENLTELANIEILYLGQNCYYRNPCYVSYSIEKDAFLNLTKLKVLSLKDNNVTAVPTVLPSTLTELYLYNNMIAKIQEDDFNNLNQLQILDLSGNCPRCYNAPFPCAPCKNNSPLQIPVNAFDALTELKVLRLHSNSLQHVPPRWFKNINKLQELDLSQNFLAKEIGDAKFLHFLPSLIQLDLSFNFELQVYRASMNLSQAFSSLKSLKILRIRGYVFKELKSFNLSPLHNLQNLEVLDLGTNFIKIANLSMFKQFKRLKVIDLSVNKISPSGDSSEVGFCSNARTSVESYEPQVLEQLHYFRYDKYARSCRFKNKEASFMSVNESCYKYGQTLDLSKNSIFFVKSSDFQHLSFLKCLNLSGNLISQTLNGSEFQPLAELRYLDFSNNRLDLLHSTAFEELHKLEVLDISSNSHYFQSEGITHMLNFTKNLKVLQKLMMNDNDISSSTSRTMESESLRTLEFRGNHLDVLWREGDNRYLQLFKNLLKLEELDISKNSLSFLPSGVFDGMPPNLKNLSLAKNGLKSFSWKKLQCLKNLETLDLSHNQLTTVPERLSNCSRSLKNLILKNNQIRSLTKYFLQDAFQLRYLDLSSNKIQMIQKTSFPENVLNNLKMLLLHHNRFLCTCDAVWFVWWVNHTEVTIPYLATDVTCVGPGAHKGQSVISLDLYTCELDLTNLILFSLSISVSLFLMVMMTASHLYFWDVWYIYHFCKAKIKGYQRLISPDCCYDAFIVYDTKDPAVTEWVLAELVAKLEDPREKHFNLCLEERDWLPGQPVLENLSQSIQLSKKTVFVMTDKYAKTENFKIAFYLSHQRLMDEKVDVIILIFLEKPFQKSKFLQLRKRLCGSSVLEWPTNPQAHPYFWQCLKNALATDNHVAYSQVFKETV
Outline: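 Fresh human PBMCs were isolated from venous blood in cell preparation tubes. They were stimulated at 10^5 cells per well for 16 h with graded compound concentrations. Supernatants were taken off by centrifugation and assayed in duplicate on a 41-analyte magnetic bead cytokine/chemokine multiplex panel. Panel analytes include IFN-α2, IFN-γ, IL-12 (p40) and TNF-α.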

[2] = molecular target: T2, Toll-like receptor 8 (Homo sapiens) (UniProt Q9NR97); test: Agonist activity at human TLR8 expressed in HEK293 cells co-expressing secreted alkaline phosphatase assessed as induction of NF-kappaB/AP-1 promoter activity by measuring increase in secreted alkaline phosphatase level at 100 uM by spectrophotometric method; format: cell-based
T2 sequence (whole entry): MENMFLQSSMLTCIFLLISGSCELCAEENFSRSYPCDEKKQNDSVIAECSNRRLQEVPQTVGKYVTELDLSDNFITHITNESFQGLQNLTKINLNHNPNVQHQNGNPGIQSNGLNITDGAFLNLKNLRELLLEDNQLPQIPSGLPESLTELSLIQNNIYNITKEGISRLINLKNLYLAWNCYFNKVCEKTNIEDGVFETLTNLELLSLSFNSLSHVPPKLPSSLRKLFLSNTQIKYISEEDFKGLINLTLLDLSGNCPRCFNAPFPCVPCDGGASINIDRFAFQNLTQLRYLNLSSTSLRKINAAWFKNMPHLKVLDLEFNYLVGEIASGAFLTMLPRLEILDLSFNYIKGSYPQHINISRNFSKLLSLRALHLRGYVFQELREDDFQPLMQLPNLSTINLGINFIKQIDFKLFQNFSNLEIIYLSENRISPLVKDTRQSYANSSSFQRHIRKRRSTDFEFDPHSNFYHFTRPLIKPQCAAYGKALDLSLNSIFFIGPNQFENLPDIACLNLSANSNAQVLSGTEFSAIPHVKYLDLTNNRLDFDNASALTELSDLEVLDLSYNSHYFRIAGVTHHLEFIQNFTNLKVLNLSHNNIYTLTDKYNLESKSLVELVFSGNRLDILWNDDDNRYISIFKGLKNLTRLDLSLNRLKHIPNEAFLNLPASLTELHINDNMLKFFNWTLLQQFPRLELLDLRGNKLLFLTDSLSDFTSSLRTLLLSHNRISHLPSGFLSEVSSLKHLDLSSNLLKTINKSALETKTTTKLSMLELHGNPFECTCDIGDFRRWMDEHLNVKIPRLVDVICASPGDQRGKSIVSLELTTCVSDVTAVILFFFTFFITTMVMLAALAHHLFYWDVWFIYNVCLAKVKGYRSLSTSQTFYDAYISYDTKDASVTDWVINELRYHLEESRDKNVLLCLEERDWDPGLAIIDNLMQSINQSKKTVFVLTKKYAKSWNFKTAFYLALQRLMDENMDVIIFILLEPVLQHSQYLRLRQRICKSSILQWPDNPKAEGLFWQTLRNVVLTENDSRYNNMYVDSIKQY
Outline: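 HEK293 cells stably co-transfected with human TLR8 and NF-κB/AP-1-driven secreted alkaline phosphatase, kept in selection medium. Cells seeded at ~10⁵ cells/ml in 384-well plates with graded stimulus concentrations. Supernatant sAP read spectrophotometrically at 620 nm with an alkaline phosphatase-specific chromogen. TLR-2/-3/-4/-5/-9 reporter lines served as counter-screens.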

[3] = molecular target: T2, Toll-like receptor 8 (Homo sapiens); test: Agonist activity at TLR8 in human CD141 positive conventional dendritic cells assessed as upregulation of CD80 expression after 16 hrs by efluor 780 dye based flow cytometry
Outline: (§1)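 Human PBMCs were incubated with serial compound dilutions at 37 °C for 16 h, with DMSO controls. Cells were stained with eFluor780 viability dye, then lineage and DC antibodies plus CD80 PE, and fixed. 250,000 gated events were acquired. pDCs were gated as Live Lin⁻ CD123⁺ CD303⁺ CD304⁺ HLA-DR⁺. cDCs were gated as Lin⁻ CD1c⁺ CD141⁻ CD11c⁺ HLA-DR⁺ or Lin⁻ CD141⁺ CD1c⁻ HLA-DR⁺. Median fluorescence intensity was quantified.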

[4] = molecular target: T1, Toll-like receptor 7 (Homo sapiens); test: Agonist activity at TLR7 in human plasmacytoid dendritic cells assessed as upregulation of CD80 expression after 16 hrs by efluor 780 dye based flow cytometry; outline: as §1

Row | Compound | Activity [1] | Activity [2] | other results
1 | CCCCNc1nc(N)nc(C)c1CCCc1ccccc1 | Active |  | 
2 | CCCCNc1nc(N)nc(C)c1CCCC1CCCCC1 |  | inactive | 
3 | CCCCNc1nc(N)nc(C)c1C#CCc1ccccc1 |  | inactive | 
4 | CCCCNc1nc(N)nc(C)c1CCCN1CCOCC1 |  |  | Activity [3]: Active; Activity [4]: Active
5 | CCCCNc1nc(N)nc(C)c1CCCn1c(C)nc2ccccc21 | Active |  | 
